Legend:
[1] = folding enthalpy; higher = less favourable; fluorescence melt of hairpins on a sequencing array, two-state fit; conditions: sodium 0.088 M
Summary of the method: (§1)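 Melting temperature and folding enthalpy were derived from bootstrapped two-state fits. The fitted temperatures were raised by 9.35 °C to agree with UV melts, and four replicates were combined by inverse variance. The underlying data were Cy3 fluorescence images of library hairpins, with annealed Cy3 and quencher oligos, on a sequenced MiSeq flow cell in 50 mM Na-HEPES pH 8.0, 25 mM NaCl, taken in 2.5 °C steps up to 60 °C, normalised to pre-quench Cy3 and to control constructs.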

[2] = melting temperature; fluorescence melt of hairpins on a sequencing array, two-state fit, raised by 9.35 °C to match UV melts; conditions: sodium 0.088 M
Summary of the method: as §1

| Sequence | folding enthalpy [1] [kJ/mol] | Tm [2] [°C] |
| --- | --- | --- |
| GAGTGCGAAAGCACCCTC ((((((....)))..))) | -43.5 | 45.1 |
| GAGTGCGAAAGCAGACTC ((((((....)))..))) | -76 | 44.4 |
| GAGTGCGAAAGCAGCCTC ((((((....)))..))) | -55.2 | 34.5 |
| GAGTGCGAAAGCATCCTC ((((((....)))..))) | -42.8 | 33 |
| GAGTGCGAAAGCATTCTC ((((((....)))..))) | -90 | 52.3 |
| GAGTGCGCGAAAGCGCTC (((..(((....)))))) | -25 | 32 |
| GAGTGCGGAAACACACTC (((((.(....).))))) | -119 | 47.5 |
| GAGTGGGGAAACCTACTC ((((.((....)).)))) | -128 | 46.4 |
| GAGTGTGGAAACACACCC (.(((((....))))).) | -48.8 | 40.8 |
| GAGTGTGGAAACACACTC (((((((....))))))) | -151 | 66 |
| GAGTGTGGAAACACGTTC ((..(((....)))..)) | -51.2 | 42.9 |
| GAGTGTGGAAACATGCTC (((..((....))..))) | -131 | 38.7 |
| GAGTGTGGAAACGTACTC ((((..(....)..)))) | -95.9 | 35.5 |
| GAGTTAGAAATAACTC ((((((....)))))) | -132 | 43.2 |
| GAGTTAGGAAACTAACTC (((((((....))))))) | -152 | 54.8 |
| GAGTTCACGAAAGTGCTC (((..(((....)))))) | -45.6 | 28.1 |
| GAGTTCCGAAAGGACTC (((.(((....)))))) | -92.4 | 49.2 |
| GAGTTGCGAAAGCAGCTC (((.(((....))).))) | -135 | 62.1 |
| GAGTTGGCGAAAGCCCTC (((..(((....)))))) | -46.6 | 28.7 |
| GAGTTTACGAAAGTACTC (((..(((....)))))) | -52.7 | 30 |
| GATAAAACGAAAGTTATC (((..(((....)))))) | -40.4 | 22.7 |
| GATAAACGAAAGTTAATC (((.(((....))).))) | -66.9 | 34.4 |
| GATAACACGAAAGTGATC (((..(((....)))))) | -42 | 24.9 |

| Sequence | folding enthalpy [1] [kJ/mol] | Tm [2] [°C] |
| --- | --- | --- |
| GATAACGAAAGTTAATC ((((((....))).))) | -64.3 | 30.7 |
| GATAACGAAAGTTCATC ((((((....))).))) | -43.6 | 26.2 |
| GATAACGAAAGTTGTATC ((((((....)))..))) | -79.3 | 26.9 |
| GATAACGAAAGTTTATC ((((((....))).))) | -59.5 | 31.8 |
| GATAACGGAAACGTCATC (((.(((....))).))) | -80.8 | 31.4 |
| GATAAGCGAAAGCTAATC (((.(((....))).))) | -70.5 | 41.5 |
| GATAAGCGAAAGCTATC (((.(((....)))))) | -61.3 | 42.8 |
| GATAAGCGAAAGCTCATC (((.(((....))).))) | -66.6 | 33.8 |
| GATAAGGAAACTTATC ((((((....)))))) | -112 | 40.1 |
| GATACAGCGAAAGCTATC (((..(((....)))))) | -43.4 | 26.2 |
| GATACAGGAAACTGTATC (((((((....))))))) | -180 | 54 |
| GATACCCCGAAAGGGATC (((..(((....)))))) | -51.8 | 33.3 |
| GATACCGAAAGGTGGATC ((((((....)))..))) | -54.4 | 30.2 |
| GATACCGCGAAAGCGATC (((..(((....)))))) | -32 | 23 |
| GATACCGGAAACGGCATC (((.(((....))).))) | -104 | 43.8 |
| GATACGCGAAAGCGCATC (((.(((....))).))) | -84.6 | 46.4 |
| GATACGCGAAAGCGGATC (((.(((....))).))) | -123 | 66 |
| GATACTGGAAACAGCATC (((.(((....))).))) | -115 | 34.2 |
| GATACTGGAAACAGTGTC ((.((((....)))).)) | -108 | 44.7 |
| GATAGAGAAATCTATC ((((((....)))))) | -89.8 | 36.8 |
| GATAGCCGAAAGGCAATC (((.(((....))).))) | -79.9 | 46 |
| GATAGCGGAAACGTTATC ((((.((....)).)))) | -145 | 42.3 |
| GATAGCGGAAACGTTGTC ((.(.((....)).).)) | -67.4 | 27.5 |

| Sequence | folding enthalpy [1] [kJ/mol] | Tm [2] [°C] |
| --- | --- | --- |
| GATAGGAAACTATC (((((....))))) | -64.4 | 40.2 |
| GATAGGACGAAAGTCATC (((..(((....)))))) | -30.5 | 25.2 |
| GATAGGCGAAAGCCATC (((.(((....)))))) | -52.9 | 40.3 |
| GATAGGGAAACCTATC ((((((....)))))) | -145 | 47.6 |
| GATAGGGGAAACCCCATC (((.(((....))).))) | -70.8 | 35.6 |
| GATAGGGGAAACCCTATC (((((((....))))))) | -176 | 54.9 |
| GATATACGAAAGTACATC (((.(((....))).))) | -114 | 30.5 |
| GATATACGAAAGTAGATC (((.(((....))).))) | -130 | 44.1 |
| GATATGCGAAAGCAAATC (((.(((....))).))) | -102 | 40.1 |
| GATATGCGAAAGCACATC (((.(((....))).))) | -79.8 | 39.3 |
| GATATGGCGAAAGCCATC (((..(((....)))))) | -29.4 | 34.2 |
| GATCAAAAGATTGATC ((((((....)))))) | -86.1 | 33.3 |
| GATCAAACGATTGATC ((((((....)))))) | -106 | 39.9 |
| GATCAAACGGTTGATC ((((((....)))))) | -150 | 44.2 |
| GATCAAACGTTTGATC ((((((....)))))) | -173 | 51 |
| GATCAAACTCTTGATC ((((((....)))))) | -142 | 40.5 |
| GATCAAACTTTGATC ((((((...)))))) | -132 | 41.9 |
| GATCAAAGCCTTGATC ((((((....)))))) | -119 | 44.1 |
| GATCAAAGGTTGATC ((((((...)))))) | -114 | 40 |
| GATCAAAGTTTGATC ((((((...)))))) | -114 | 42.7 |
| GATCAAATAGTTGATC ((((((....)))))) | -124 | 37.9 |
| GATCAAATATTTGATC ((((((....)))))) | -202 | 47.1 |
| GATCAAATCCTTGATC ((((((....)))))) | -150 | 42.1 |
